Laboratory results from ChEMBL document CHEMBL2086369, “Design, synthesis, and pharmacological characterization of indol-3-ylacetamides, indol-3-yloxoacetamides, and indol-3-ylcarboxamides: potent and selective CB2 cannabinoid receptor inverse agonists” (J Med Chem, 2012).

Target: Cannabinoid receptor 1 (Homo sapiens, UniProt P21554)
Experiment: biochemical
Type: cell-based, HEK293
Settings: not given

Sequence of Cannabinoid receptor 1 (P21554 whole entry): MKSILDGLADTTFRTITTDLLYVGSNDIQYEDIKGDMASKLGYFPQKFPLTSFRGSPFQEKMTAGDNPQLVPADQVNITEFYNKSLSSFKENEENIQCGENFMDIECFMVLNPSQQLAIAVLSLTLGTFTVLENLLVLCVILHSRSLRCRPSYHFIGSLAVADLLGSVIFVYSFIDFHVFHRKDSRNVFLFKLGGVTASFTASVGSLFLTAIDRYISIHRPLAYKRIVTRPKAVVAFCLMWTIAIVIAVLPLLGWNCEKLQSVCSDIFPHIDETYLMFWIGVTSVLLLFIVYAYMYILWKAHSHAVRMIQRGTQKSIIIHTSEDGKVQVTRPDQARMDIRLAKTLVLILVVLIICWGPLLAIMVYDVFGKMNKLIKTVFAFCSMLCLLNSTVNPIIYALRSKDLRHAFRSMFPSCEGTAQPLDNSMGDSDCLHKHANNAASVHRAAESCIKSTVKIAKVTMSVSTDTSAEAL

First: CCCCCn1cc(C(=O)NC23CC4CC(CC(C4)C2)C3)c2ccc(-c3ccccc3)cc21
Second: CCCCCn1cc(C(=O)C(=O)NC23CC4CC(CC(C4)C2)C3)c2cc(-c3ccccc3)ccc21
The Ki of the first is lower: 2.03 nM for the first, greater than 10000 nM for the second. The first binds more tightly here.

`Cn1cc(CC(=O)NC23CC4CC(CC(C4)C2)C3)c2cc(-c3ccccc3)ccc21` and `CCn1cc(CC(=O)NC23CC4CC(CC(C4)C2)C3)c2cc(-c3ccccc3)ccc21` are within 1.5-fold of each other in Ki: 488 nM for the first, 698 nM for the second.

Compared with `C=CCn1cc(C(=O)C(=O)NC23CC4CC(CC(C4)C2)C3)c2cc(-c3ccco3)ccc21`, `C=CCn1cc(CC(=O)NC23CC4CC(CC(C4)C2)C3)c2cc(-c3ccco3)ccc21` is 6.5-fold lower in Ki: 3620 nM for the first, 560 nM for the second.

First: CCCCn1cc(CC(=O)NC23CC4CC(CC(C4)C2)C3)c2cc(-c3ccccc3)ccc21
Second: C=CCCn1cc(CC(=O)NC23CC4CC(CC(C4)C2)C3)c2cc(-c3ccccc3)ccc21
The Ki of the first is higher: greater than 10000 nM for the first, 1830 nM for the second. The second binds more tightly here.

Compared with `C=CCn1cc(C(=O)NC23CC4CC(CC(C4)C2)C3)c2cc(-c3ccc(O)cc3)ccc21`, `C=CCn1cc(C(=O)C(=O)NC23CC4CC(CC(C4)C2)C3)c2cc(-c3ccccc3)ccc21` is lower in Ki: greater than 10000 nM for the first, 3920 nM for the second.

Compared with `CCCCCn1cc(C(=O)NC23CC4CC(CC(C4)C2)C3)c(=O)c2cc(-c3ccco3)ccc21`, `C=CCn1cc(CC(=O)NC23CC4CC(CC(C4)C2)C3)c2cc(-c3ccccc3)ccc21` is lower in Ki: greater than 10000 nM for the first, 530 nM for the second. The second binds more tightly here.

`CCCCCn1cc(C(=O)C(=O)NC2CCCCC2)c2cc(-c3ccccc3)ccc21` and `C=CCn1cc(CC(=O)NC2CCCCC2)c2cc(OCc3cccc(OC)c3)ccc21` cannot be ordered by Ki: greater than 10000 nM for the first, greater than 10000 nM for the second.

Target: T1, Cannabinoid receptor 2 (Homo sapiens, UniProt P34972)
T1 sequence (P34972 whole entry): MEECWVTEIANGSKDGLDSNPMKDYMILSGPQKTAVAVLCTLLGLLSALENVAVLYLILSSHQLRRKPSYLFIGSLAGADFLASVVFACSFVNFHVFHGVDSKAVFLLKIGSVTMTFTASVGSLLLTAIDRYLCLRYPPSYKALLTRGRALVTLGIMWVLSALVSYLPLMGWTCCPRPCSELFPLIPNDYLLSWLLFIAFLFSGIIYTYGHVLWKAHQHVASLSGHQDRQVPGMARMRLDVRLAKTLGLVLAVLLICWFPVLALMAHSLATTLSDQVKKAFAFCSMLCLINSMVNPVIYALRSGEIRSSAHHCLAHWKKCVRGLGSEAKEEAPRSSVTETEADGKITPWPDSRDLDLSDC
Experiment: Displacement of [3H]CP-55,940 from human recombinant CB2 receptor transfected in HEK cells
Type: cell-based, HEK293
Settings: not given

Compared with `CCCCCn1cc(C(=O)NC23CC4CC(CC(C4)C2)C3)c2ccc(-c3ccccc3)cc21`, `CCCCCn1cc(C(=O)C(=O)NC23CC4CC(CC(C4)C2)C3)c2cc(-c3ccccc3)ccc21` is 3.6-fold higher in Ki: 3.52 nM for the first, 12.7 nM for the second. The first binds more tightly here.

`Cn1cc(CC(=O)NC23CC4CC(CC(C4)C2)C3)c2cc(-c3ccccc3)ccc21` and `CCn1cc(CC(=O)NC23CC4CC(CC(C4)C2)C3)c2cc(-c3ccccc3)ccc21` are within 1.5-fold of each other in Ki: 98 nM for the first, 67 nM for the second.

Compared with `C=CCn1cc(C(=O)C(=O)NC23CC4CC(CC(C4)C2)C3)c2cc(-c3ccco3)ccc21`, `C=CCn1cc(CC(=O)NC23CC4CC(CC(C4)C2)C3)c2cc(-c3ccco3)ccc21` is 4.9-fold higher in Ki: 10.3 nM for the first, 50 nM for the second.

`CCCCn1cc(CC(=O)NC23CC4CC(CC(C4)C2)C3)c2cc(-c3ccccc3)ccc21` and `C=CCCn1cc(CC(=O)NC23CC4CC(CC(C4)C2)C3)c2cc(-c3ccccc3)ccc21` are within 1.5-fold of each other in Ki: 20.5 nM for the first, 17.8 nM for the second.

`C=CCn1cc(C(=O)NC23CC4CC(CC(C4)C2)C3)c2cc(-c3ccc(O)cc3)ccc21` and `C=CCn1cc(C(=O)C(=O)NC23CC4CC(CC(C4)C2)C3)c2cc(-c3ccccc3)ccc21` are within 1.5-fold of each other in Ki: 22.2 nM for the first, 25.4 nM for the second.

Going from `C=CCn1cc(CC(=O)NC23CC4CC(CC(C4)C2)C3)c2cc(-c3ccccc3)ccc21` to `C=CCn1cc(CC(=O)NC2CCCCC2)c2cc(OCc3cccc(OC)c3)ccc21`, the Ki rises from 50 nM to 400 nM (8-fold).

With `CCCCCn1cc(C(=O)C(=O)NC2CCCCC2)c2cc(-c3ccccc3)ccc21` the Ki was 11.2 nM.

Target: T1, Cannabinoid receptor 2
Experiment: Inverse agonist activity at human CB2 receptor expressed in CHO cells assessed as increase of forskolin-induced cAMP level at 1 uM by scintillation counting
Type: functional, cell-based
Settings: not given
In short: (§1)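 CHO cells expressing human CB2, trypsinized, 1 × 10⁶ cells per assay in HEPES-buffered saline with glucose, pH 7.4, 37 °C. Preincubated 10 min with 0.5 mM Ro 20-1724. Compound tested with 1 μM forskolin. Stopped with cold 6% TCA, ether-extracted, cAMP measured by [³H]cAMP competition binding to adrenal binding protein with scintillation counting. Given as % cAMP increase; means of ≥4 experiments in duplicate.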

Compared with `C=CCn1cc(C(=O)C(=O)NC23CC4CC(CC(C4)C2)C3)c2cc(-c3ccco3)ccc21`, `C=CCn1cc(C(=O)NC23CC4CC(CC(C4)C2)C3)c2cc(-c3ccc(O)cc3)ccc21` is lower in Activity: 62% for the first, 51% for the second.

Compared with `C=CCn1cc(CC(=O)NC23CC4CC(CC(C4)C2)C3)c2cc(-c3ccccc3)ccc21`, `CCCCCn1cc(C(=O)C(=O)NC23CC4CC(CC(C4)C2)C3)c2cc(-c3ccccc3)ccc21` is lower in Activity: 67% for the first, 55% for the second.

Target: T1, Cannabinoid receptor 2
Experiment: Inverse agonist activity at human CB2 receptor expressed in CHO cells assessed as increase of forskolin-induced cAMP level at 10 uM by scintillation counting
Type: functional, cell-based
Settings: not given
In short: as §1

Going from `C=CCn1cc(C(=O)C(=O)NC23CC4CC(CC(C4)C2)C3)c2cc(-c3ccco3)ccc21` to `C=CCn1cc(C(=O)NC23CC4CC(CC(C4)C2)C3)c2cc(-c3ccc(O)cc3)ccc21`, the Activity falls from 75% to 68%.

Going from `C=CCn1cc(CC(=O)NC23CC4CC(CC(C4)C2)C3)c2cc(-c3ccccc3)ccc21` to `CCCCCn1cc(C(=O)C(=O)NC23CC4CC(CC(C4)C2)C3)c2cc(-c3ccccc3)ccc21`, the Activity falls from 88% to 70%.

Organism: Homo sapiens
Experiment: Selectivity index, ratio of Ki for human recombinant CB1 receptor to Ki for human recombinant CB2 receptor
Settings: not given

Compared with `CCCCCn1cc(C(=O)NC23CC4CC(CC(C4)C2)C3)c2ccc(-c3ccccc3)cc21`, `CCCCCn1cc(C(=O)C(=O)NC23CC4CC(CC(C4)C2)C3)c2cc(-c3ccccc3)ccc21` is higher in Ratio Ki: 0.6 for the first, greater than 787 for the second.

Going from `Cn1cc(CC(=O)NC23CC4CC(CC(C4)C2)C3)c2cc(-c3ccccc3)ccc21` to `CCn1cc(CC(=O)NC23CC4CC(CC(C4)C2)C3)c2cc(-c3ccccc3)ccc21`, the Ratio Ki rises from 5 to 10.4.

Compared with `C=CCn1cc(C(=O)C(=O)NC23CC4CC(CC(C4)C2)C3)c2cc(-c3ccco3)ccc21`, `C=CCn1cc(CC(=O)NC23CC4CC(CC(C4)C2)C3)c2cc(-c3ccco3)ccc21` is lower in Ratio Ki: 351 for the first, 11.2 for the second.

Going from `CCCCn1cc(CC(=O)NC23CC4CC(CC(C4)C2)C3)c2cc(-c3ccccc3)ccc21` to `C=CCCn1cc(CC(=O)NC23CC4CC(CC(C4)C2)C3)c2cc(-c3ccccc3)ccc21`, the Ratio Ki falls from greater than 487 to 103.

Going from `C=CCn1cc(C(=O)NC23CC4CC(CC(C4)C2)C3)c2cc(-c3ccc(O)cc3)ccc21` to `C=CCn1cc(C(=O)C(=O)NC23CC4CC(CC(C4)C2)C3)c2cc(-c3ccccc3)ccc21`, the Ratio Ki falls from greater than 450 to 154.

Going from `C=CCn1cc(CC(=O)NC23CC4CC(CC(C4)C2)C3)c2cc(-c3ccccc3)ccc21` to `C=CCn1cc(CC(=O)NC2CCCCC2)c2cc(OCc3cccc(OC)c3)ccc21`, the Ratio Ki rises from 10.6 to greater than 25.

With `CCCCCn1cc(C(=O)C(=O)NC2CCCCC2)c2cc(-c3ccccc3)ccc21` the Ratio Ki was greater than 892.

Target: T1, Cannabinoid receptor 2
Experiment: not given
Settings: CHO, 10 uM

Compound `CCCC(C)(C)c1ccc2c(c1)OC(C)(C)[C@@H]1CC=C(C)C[C@@H]21` has an inhibition of 94%.

Target: T1, Cannabinoid receptor 2
Experiment: not given
Settings: CHO, 1 uM

With `CCCC(C)(C)c1ccc2c(c1)OC(C)(C)[C@@H]1CC=C(C)C[C@@H]21` the inhibition was 87%.
